Shown are actives, neighbours in structure and some others; about 9.2% of the full set was active somewhere.
Lmaj promast: reduces viability of Leishmania major promastigotes; resazurin fluorescence viability; inhibition, % at 10 µM; 200,000 tested, 9% active; AID 1063; in the data active = inhibition above about 50%;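 also: promastigotes grown with compound for 44 hours at 28 °C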
HCT116 bCat-KO: beta-catenin-lacking colon tumor cell growth suppression | viability, % at 10 µM | HCT116 beta-catenin knockout viability, CellTiter-Glo, 60 h; stronger effect = lower value | 140,000 tested, 1.5% active;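 active = viability at or under a set limit, the compound median less 4 SD, cut at about 6% in these data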;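 also: 0% = Hyamine 1622 control at 20 µM and 100% = untreated cell control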
Dynein transport: dynein cargo transport inhibition. 220,000 tested, 0.47% active. 3617.4 mouse cells, GR-EGFP nuclear translocation imaging; test concentration mostly 20 µM; stimulated with dexamethasone, 1 µM; stronger effect = lower value. z-score, hits read low;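 active = plate z-score of nuclear minus cytoplasmic receptor signal below a set negative limit, without overly bright fluorescence or cell loss, cut at about -3.5 in these data, passing the limit was not always enough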;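 also: z-score of nuclear minus cytoplasmic ring GR-EGFP intensity difference per well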
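Buffer or medium: tet-free medium with charcoal-stripped serum / Also added: dexamethasone agonist, 1.0 µM final, for 30 min / Timing: induction 48 h, compound 1 h, agonist 30 min / Measured by: high-content fluorescence imaging after fixation / Read-out: nuclear-to-cytoplasmic GR-EGFP distribution per well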
HCT116 PTEN-null: PTEN-deleted cell growth suppression. AID 827. 140,000 tested, 1.2% active. HCT116 PTEN-null viability, CellTiter-Glo, 60 h; stronger effect = lower value. viability, % at 10 µM;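 active = viability at or below a set limit, 4 SD under the median of all tested compounds, cut at about 3.7% in these data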;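 also: PTEN knockout HCT116 line with beta catenin targeted HCT116 as companion control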
Autophagy mod: autophagy modulation, high-content screen; calls only at 10 µM (by protocol); AID 463193; 190,000 tested, 0.98% active; MEF GFP-LC3 puncta imaging; test concentration mostly 10 µM;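 active = percentage of spot-positive cells more than 3 SD above its plate mean, without a fluorescence outlier flag or 80% toxicity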;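 also: spot-positive cell cutoff set from DMSO-treated cells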
* = called active by the depositor; i = inactive; x = no result given; + = active, no number.

SMILES	Lmaj promast	HCT116 bCat-KO	Dynein transport	HCT116 PTEN-null	Autophagy mod
CC(C)C[C@H](NC(=O)c1[nH]cnc1C(=O)Nc1ccccc1)C(=O)OC(C)(C)C	x	x	0.67	x	x
Cc1ccc(S(=O)(=O)CCC(=O)NCc2ccccc2)cc1	57*	98	0.58	93	i
Cn1c(Cn2c(=O)sc3ccccc32)nnc1SCC(=O)NCCc1ccccc1	-9	84	-1	114	i
CN1CCC/C1=C/C=C1\SC(=S)NC1=O	-5	100	0.25	86	i
N=c1c(-c2nc3ccccc3[nH]2)cc(C(=O)c2cccs2)nn1-c1ccccc1	100*	47	0.28	54	+
Cc1cc(C)n(-c2nnc(C)n2/N=C/c2cc(Br)ccc2OCc2ccccc2)n1	89*	9	-1.8	10	i
Cc1ccc(NC(=O)CCC(=O)NNC(=O)c2ccco2)c(C)c1	-4	92	0.71	113	i
CCCCN(C)C1CCN(C(=S)Nc2cccc(SC)c2)CC1	90*	x	2.9	x	i
COc1cccc(/C=N/n2c(N)c(S(=O)(=O)c3cccs3)c3nc4ccccc4nc32)c1	-2	80	0.78	56	i
CC(C)(C)C(=O)Cn1nnc(-c2ccc(C(F)(F)F)cc2)n1	x	x	0.41	x	x
Cc1ccc(-c2ccc(/C=N\NC(=O)c3cc4c(ccc5ccccc54)o3)o2)cc1[N+](=O)[O-]	0	1.2*	0.89	0.6*	i
Cc1cc(S(=O)(=O)Nc2ccc3c(c2)n(C)c(=O)n3C)ccc1F	4	x	-1.2	x	i
CNC(=S)N1N=C(c2ccc(C)cc2)CC1c1cc(OC)ccc1OC (centres undefined)	53*	x	1.7	x	i
Cc1ccc(C(=O)NCCN2C3=NC[C@H](C(C)C)N3C[C@H]2Cc2ccc(O)cc2)cc1Br	5	x	1	x	i
COc1cccc(OC)c1OCCNCCO	11	95	0.64	95	i
CCOC(=O)N1CCC(n2c(SCC(=O)NCc3ccccc3)nc3ccccc3c2=O)CC1	81*	68	1.2	63	i
NNc1nc2c(Cl)ccc(Cl)c2s1	98*	83	-0.27	94	i
COCCn1nnnc1C(c1cc2cc(OC)ccc2[nH]c1=O)N1CCC(Cc2ccccc2)CC1 (centres undefined)	50*	3.0*	-0.5	2.7*	i
COc1ccc(C2C3=C(CCCC3=O)Nc3nc(C(F)(F)F)nn32)cc1OC (centres undefined)	-7	85	0.26	87	i
CCCCC(=O)N/N=C/c1ccc(-c2ccc([N+](=O)[O-])cc2)o1	14	x	-0.79	x	i
Cc1ccc2cccc(N=Cc3c(C)[nH]n(-c4ccccc4)c3=O)c2n1	21	2.8*	0.98	2.5*	i
O=C1c2ccccc2NC(c2cccnc2)N1c1ccccc1F (centres undefined)	31	92	-0.6	98	i
CCOC(=O)CN1N=C(/C=C/c2ccc(C(C)C)cc2)CCC1=O	-3	x	-0.69	x	i
Cc1cccc2nc(-c3ccccc3)nc(N3CCC(O)(c4ccc(Cl)cc4)CC3)c12	79*	80	2.9	73	i
CC1=C(C(=O)OC(C)C)C(C)C(C(=O)OC(C)C)=C(C)N1	2	77	-0.44	80	i
SMILES	Lmaj promast	HCT116 bCat-KO	Dynein transport	HCT116 PTEN-null	Autophagy mod
O=C(C[n+]1cc(-c2ccc(Cl)cc2)n2c1CCCCC2)c1ccccc1	x	x	-0.55	x	x
CCn1cc(C(=O)OCC(=O)c2cc(C)n(-c3ccccc3)c2C)c(=O)c2ccc(C)nc21	-4	67	0.68	69	i
Cc1cccc(C(=O)N[C@H](C(=O)Nc2nc3ccc(S(C)(=O)=O)cc3s2)C(C)C)c1	16	x	1.3	x	i
COc1ccc(NC(=S)N(CCCN2CCCC2)Cc2cccn2Cc2ccc(Cl)cc2)cc1Cl	100*	x	0.54	x	+
S=C(Nc1ccccc1Cl)N(Cc1cccnc1)Cc1ccco1	95*	x	-0.79	x	i
COc1ccc(NC(=O)c2ccc(=O)[nH]c2)cc1S(=O)(=O)N1CCCCC1	56*	93	-0.16	97	i
CCOC(=O)c1ccc(S(=O)(=O)N2CCN(C(=O)CSc3nc4ccccc4o3)CC2)cc1	-4	65	-1.1	59	i
Cc1cc(N2CCCC2)nc2ccc(NC(=S)NC(C)C)cc12	99*	x	0.66	x	i
Cc1[nH]nc2c1C(c1ccc(F)cc1)C(C#N)=C(N)O2 (centres undefined)	33	97	-0.48	105	i

High-throughput results: PubChem BioAssay, several laboratories
